Source: ChEMBL document CHEMBL1157166, “Synthesis, antimalarial activity, structure-activity relationship analysis of thieno-[3,2-b]benzothiazine S,S-dioxide analogs” (2008)

Legend:
Type in all cases: functional
Plasmodium berghei [1] = test: Antiparasitic activity against Plasmodium berghei ANKA infected BALB/c mice (Mus musculus) after 18 hrs as reduced hemoglobin proteolysis
Method in brief: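 Parasite extract: blood from P. berghei ANKA-infected mice (30–70% parasitemia); erythrocytes washed and lysed, then freed parasites freeze–thawed three times. Native mouse hemoglobin was incubated with extract, GSH and 0.2 M acetate buffer pH 5.4, with compound in DMSO, at 37 °C for 18 h. Leupeptin, pepstatin and chloroquine were references. Digestion was judged visually from the 14.4 kDa globin band on SDS–PAGE.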

[2] = target: T1, Histidine-rich protein PFHRP-II (Plasmodium falciparum) (UniProt P05227); test: Inhibition of beta-hematin formation using synthetic hemin chloride; design: concentration or dose not given beside the values; conditions: concentration not given here
T1 sequence (whole entry): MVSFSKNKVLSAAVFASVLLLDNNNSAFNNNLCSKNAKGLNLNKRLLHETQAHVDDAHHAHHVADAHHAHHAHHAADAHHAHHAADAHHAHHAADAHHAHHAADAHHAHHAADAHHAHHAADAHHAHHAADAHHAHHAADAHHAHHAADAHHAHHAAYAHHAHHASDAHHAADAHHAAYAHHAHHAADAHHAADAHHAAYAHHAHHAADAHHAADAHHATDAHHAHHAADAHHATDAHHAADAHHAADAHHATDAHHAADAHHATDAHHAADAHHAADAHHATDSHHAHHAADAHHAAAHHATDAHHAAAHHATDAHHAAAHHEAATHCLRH
Method in brief: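 Hemin chloride (4 mM in DMSO) was mixed in triplicate with compound in DMSO (50–5 mM as added); water or DMSO served as controls. Acetate buffer (0.2 M, pH 4.4) was added, then incubated at 37 °C for 48 h and centrifuged. The pellet was washed with DMSO, dissolved in 0.2 N NaOH and diluted 1:2 in 0.1 N NaOH. A405 was read and expressed as % inhibition of β-hematin formation.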

Plasmodium berghei [3] = test: Antiparasitic activity as survival days against chloroquine-sensitive Plasmodium berghei ANKA infected NIH mice (Mus musculus) at 20 mg/kg intraperitoneal dose
Method in brief: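 NIH mice (18–22 g) infected ip with 1 × 10⁷ P. berghei parasites; dosing started 2 h post-infection. Compound dissolved in DMSO (0.1 M stock), diluted in 2% Saline–Tween 20, given ip at 20 mg/kg once daily for 4 days. Chloroquine 25 mg/kg as positive control; saline-treated mice as untreated controls. Survival time after infection recorded versus control mice.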

Plasmodium berghei [4] = test: Antiparasitic activity as reduced parasitaemia against chloroquine-sensitive Plasmodium berghei ANKA infected NIH mice (Mus musculus) at 20 mg/kg intraperitoneal dose at day 4; design: scale not given: the % may be the effect or the level left
Method in brief: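 Four-day suppressive test in NIH mice (18–22 g) infected ip with 1 × 10⁷ P. berghei. Dosing began 2 h post-infection: 20 mg/kg ip once daily for 4 days, from a 0.1 M DMSO stock diluted in 2% saline–Tween 20. Chloroquine at 25 mg/kg was the positive control. Day-4 parasitemia was read from Giemsa smears as a percentage versus saline-treated controls.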

Row | Compound | inhibition (INH) (Plasmodium berghei [1]) [%] | inhibition [2] [%] | Survival (Plasmodium berghei [3]) [days] | Activity (Plasmodium berghei [4]) [%]
1 | CCOC(=O)c1sc2c(c1N)S(=O)(=O)c1cc(Cl)ccc1N2c1ccc(OC)cc1 | 0 | < 5 | – | –
2 | CCOC(=O)c1sc2c(c1N)S(=O)(=O)c1cc(Cl)ccc1N2c1cccc(Cl)c1 | 0 | < 5 | – | –
3 | CCOC(=O)c1sc2c(c1N)S(=O)(=O)c1cc(Cl)ccc1N2c1cccc(OC)c1 | 0 | < 5 | – | –
4 | CCOC(=O)c1sc2c(c1N)S(=O)(=O)c1ccc(Cl)cc1N2c1ccc(C)cc1 | 64.98 | < 5 | 10.8 | 15.7
5 | CCOC(=O)c1sc2c(c1N)S(=O)(=O)c1cc(Cl)ccc1N2c1ccc(Cl)c(Cl)c1 | 0 | < 5 | – | –
6 | CCOC(=O)c1sc2c(c1N)S(=O)(=O)c1ccc(Cl)cc1N2c1ccc(Cl)cc1 | 0 | < 5 | – | –
7 | CCOC(=O)c1sc2c(c1N)S(=O)(=O)c1cc(Cl)ccc1N2c1cc(C)ccc1C | 0 | < 5 | – | –
8 | CCOC(=O)c1sc2c(c1N)S(=O)(=O)c1ccc(Cl)cc1N2c1ccccc1C | 74.36 | < 5 | 15.5 | 8.7
9 | CCOC(=O)c1sc2c(c1N)S(=O)(=O)c1ccc(Cl)cc1N2c1cccc(Cl)c1 | 0 | < 5 | – | –
10 | CCOC(=O)c1sc2c(c1N)S(=O)(=O)c1ccc(Cl)cc1N2c1ccccc1 | 78.17 | < 5 | 13 | 9.75
11 | CC(C)CC(=O)N[C@H](C(=O)N[C@H](C(=O)N[C@@H](CC(C)C)[C@@H](O)CC(=O)N[C@@H](C)C(=O)N[C@@H](CC(C)C)[C@@H](O)CC(=O)O)C(C)C)C(C)C [PEPSTATIN] | 92.94 | – | – | –
12 | CCOC(=O)c1sc2c(c1N)S(=O)(=O)c1cc(Cl)ccc1N2c1ccc(C)cc1 | 0 | < 5 | – | –
13 | CCOC(=O)c1sc2c(c1N)S(=O)(=O)c1cc(Cl)ccc1N2c1ccccc1 | 0 | < 5 | – | –
14 | CCOC(=O)c1sc2c(c1N)S(=O)(=O)c1ccc(Cl)cc1N2c1cccc(OC)c1 | 55.96 | < 5 | 12.16 | 11.6
15 | CCN(CC)CCCC(C)Nc1ccnc2cc(Cl)ccc12 (stereo not drawn) [CHLOROQUINE] | 24.12 | – | 30 | 1.31
16 | CCOC(=O)c1sc2c(c1N)S(=O)(=O)c1cc(Cl)ccc1N2c1ccc(Cl)cc1 | 0 | < 5 | – | –
17 | CCOC(=O)c1sc2c(c1N)S(=O)(=O)c1cc(Cl)ccc1N2c1ccccc1C | 0 | < 5 | – | –
18 | CC(=O)N[C@@H](CC(C)C)C(=O)N[C@@H](CC(C)C)C(=O)N[C@H](C=O)CCCNC(=N)N [LEUPEPTIN] | 89.06 | – | – | –
19 | CCOC(=O)c1sc2c(c1N)S(=O)(=O)c1ccc(Cl)cc1N2c1cc(C)ccc1C | 76.81 | < 5 | 11.42 | 9.4
20 | CCOC(=O)c1sc2c(c1N)S(=O)(=O)c1ccc(Cl)cc1N2c1ccc(Cl)c(Cl)c1 | <5 | < 5 | – | –
21 | CCOC(=O)c1sc2c(c1N)S(=O)(=O)c1ccc(Cl)cc1N2c1ccc(OC)cc1 | 37.01 | < 5 | 11.6 | 11.21
